TRPC6 inh – inhibitors of mouse TRPC6 channel; B-score at 10 µM; 310,000 tested, 1.1% active; AID 2553; HEK293-TRPC6, membrane potential dye, ACh-evoked depolarization; stronger effect = lower value;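 active = B-score under library mean minus 3 SD, initial fluorescence not abnormally high, positive integrated signal ratio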;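 also: B-score derived from integrated fluorescence ratio over the kinetic read; more negative B-score means stronger inhibition of depolarization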
TRPC4 PAM – allosterically enhances the mouse TRPC4 cation channel; Q9QUQ5; HEK293 TRPC4beta/mu-opioid, DAMGO EC20, Fluo-4 Ca2+ flux; stronger effect = higher value; B-score at 10 µM; 310,000 tested, 0.42% active; AID 2227;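 active = B-score of calcium response area above 5 SD of library B-scores, with initial fluorescence ratio within 5 SD of library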;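 also: B-score of integrated fluorescence ratio over time as area under calcium response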
Target sequence (Q9QUQ5 whole entry, looked up): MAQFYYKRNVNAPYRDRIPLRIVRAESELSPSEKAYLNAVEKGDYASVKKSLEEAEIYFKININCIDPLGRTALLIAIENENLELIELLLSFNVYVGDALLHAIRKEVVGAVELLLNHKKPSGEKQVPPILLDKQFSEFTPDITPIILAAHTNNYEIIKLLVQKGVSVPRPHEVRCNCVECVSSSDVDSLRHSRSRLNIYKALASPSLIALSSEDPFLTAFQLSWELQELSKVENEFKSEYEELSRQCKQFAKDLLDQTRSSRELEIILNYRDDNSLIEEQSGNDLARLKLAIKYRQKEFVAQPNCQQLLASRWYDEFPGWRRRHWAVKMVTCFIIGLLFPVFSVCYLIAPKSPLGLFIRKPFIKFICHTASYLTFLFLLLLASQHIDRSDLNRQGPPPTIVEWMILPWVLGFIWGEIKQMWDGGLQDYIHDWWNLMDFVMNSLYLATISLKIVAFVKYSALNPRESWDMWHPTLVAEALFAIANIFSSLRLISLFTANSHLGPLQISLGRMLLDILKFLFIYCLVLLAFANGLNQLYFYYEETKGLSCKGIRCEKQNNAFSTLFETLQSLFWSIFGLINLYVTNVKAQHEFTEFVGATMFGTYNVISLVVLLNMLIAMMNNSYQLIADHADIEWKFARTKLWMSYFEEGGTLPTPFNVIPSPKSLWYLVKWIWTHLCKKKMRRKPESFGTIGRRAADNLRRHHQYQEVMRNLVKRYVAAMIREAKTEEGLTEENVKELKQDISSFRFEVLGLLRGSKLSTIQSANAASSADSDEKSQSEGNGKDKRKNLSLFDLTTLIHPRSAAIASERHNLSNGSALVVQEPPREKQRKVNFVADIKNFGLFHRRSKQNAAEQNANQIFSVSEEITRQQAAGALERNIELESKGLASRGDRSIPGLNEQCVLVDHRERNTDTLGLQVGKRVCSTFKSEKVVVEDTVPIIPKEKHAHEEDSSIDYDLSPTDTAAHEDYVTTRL
TRPC4 act – opens the mouse TRPC4 cation channel. HEK293 TRPC4beta/mu-opioid, Fluo4 calcium fluorescence; stronger effect = higher value. B-score at 10 µM. 310,000 tested, 0.49% active;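 active = B-score above 5 SD of library B-scores, and initial fluorescence ratio not above library mean plus 5 SD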;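 also: positive B-score marks a calcium rise read as TRPC4 activation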
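Assay system: HEK293 cells stably co-expressing mouse TRPC4beta and mu-opioid receptor / Timing: Fluo4 dye loading 45 min at room temperature, 110 s recording / Signal: Fluo4 calcium-sensitive dye fluorescence, kinetic, 1 Hz baseline / Read-out: integrated baseline-normalised fluorescence ratio, converted to per-well B score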
TRPC6 act – activators of mouse TRPC6 channel; 310,000 tested, 0.13% active; AID 2550; B-score at 10 µM; HEK293-TRPC6 membrane potential dye fluorescence; stronger effect = higher value; Q61143;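 active = B-score of the integrated fluorescence ratio above library mean plus 3 SD, and starting fluorescence ratio within library mean plus 5 SD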;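 also: higher score means more depolarization so channel activation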
TRPC4 block – blocks the mouse TRPC4 cation channel. HEK293 TRPC4beta/mu-opioid, DAMGO-evoked Fluo4 calcium flux; stronger effect = lower value. B-score at 10 µM. 300,000 tested, 0.39% active;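 active = B-score over 3 SD under the library average, no early fluorescence shift, positive overall ratio signal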
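Assay system: HEK293 cells with stable TRPC4beta plus mu-opioid receptor expression. Dosing: single dose. Measured by: Fluo4 Ca2+ flux fluorescence. Also added: DAMGO in two steps, submaximal then maximal. Read-out: B score from integrated Fluo4 fluorescence ratio.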
TRPC4 sel inh 2 – mouse TRPC4 off-target activity of TRPC6 inhibitors, second screen. shares compounds with TRPC6 inh. 920 tested, 42% active. inhibition, % at 10 µM. HEK293 TRPC4/MOR, membrane potential dye fluorescence; channel activated by saturating DAMGO dose;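 active = compounds whose fluorescence signal differed from control wells by over 3 SD, either direction, in both duplicate plates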
TRPC4 spec – mouse TRPC4 off-target activity of TRPC6 inhibitors. activity change, negative = inhibition, % at 10 µM. 920 tested, 61% active. shares compounds with TRPC6 inh. HEK293 TRPC4/mu-opioid, membrane potential fluorescence;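 active = rise or fall in signal beyond 3 SD of buffer-only wells in both replicate plates, either sign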;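 also: integrated kinetic ratio of fluorescence range over baseline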
HEK293 MPD ctr 2-1 – second check of TRPC6 inhibitor effects in parental HEK293 cells | signal change vs control, % at 10 µM | parental HEK293 membrane potential dye fluorescence; maximal acetylcholine challenge after compound addition | 920 tested, 31% active | shares compounds with TRPC6 inh;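 active = membrane potential signal moving either way by over 3 SD of the maximum-effect control, in both duplicate plates, meaning non-specific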
HEK293 MPD ctr-1 – parental HEK293 nonspecific activity of TRPC6 inhibitors; shares compounds with TRPC6 inh; parental HEK293 membrane potential dye fluorescence; membrane potential signal change, % at 10 µM; 920 tested, 60% active;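 active = membrane potential signal shifting up or down by more than 3 SD of buffer-only wells, on both duplicate plates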
HEK293 MPD ctr-2 – checks TRPC6 modulator effects in parental HEK293 cells. shares compounds with TRPC6 inh. membrane potential dye fluorescence. membrane potential signal change, % at 10 µM. 2,400 tested, 51% active. AID 488924;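 active = membrane potential signal moves up or down beyond 5 SD from buffer-only wells, on both duplicate plates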
HEK293 MPD ctr 2-2 – parental HEK293 nonspecific activity of TRPC6 modulators, second screen | shares compounds with TRPC6 inh | membrane potential dye fluorescence; after compound, maximal acetylcholine stimulation | inhibition, % at 10 µM | 2,400 tested, 14% active | AID 488926;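 active = membrane potential signal drops by more than 5 SD from the mean control signal, in both duplicate plates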;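 also: plate controls were acetylcholine ECmax control wells for no effect and buffer only wells for full effect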
TRPC4 ctr mod – tests whether TRPC6 modulators also affect mouse TRPC4; shares compounds with TRPC6 inh; HEK293 TRPC4/mu-opioid, membrane potential fluorescence; percent change from control (negative = decrease, positive = increase), % at 10 µM; 2,400 tested, 69% active;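 active = membrane potential signal moved up or down beyond 5 SD of buffer control wells, in both duplicate plates, actives on both sides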;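 also: plate controls were assay buffer wells for no effect and DAMGO maximal-effect wells for full effect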
TRPC4/MOR inh 2 – mouse TRPC4 off-target activity of TRPC6 modulators, second screen; shares compounds with TRPC6 inh; HEK293 TRPC4/mu-opioid, membrane potential dye fluorescence; stimulated with maximal-effect DAMGO; inhibition, % at 10 µM; 2,400 tested, 55% active; AID 488928;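 active = drop in membrane potential signal beyond 5 SD of the control wells in both duplicate plates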;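 also: TRPC4 counter screen for TRPC6 hits run under conditions tuned for TRPC6 not TRPC4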
TRPC6 inh conf – mouse TRPC6 inhibitor confirmation. HEK293-TRPC6, membrane potential dye, ACh-evoked depolarization. 3,300 tested, 43% active. shares compounds with TRPC6 inh. inhibition, % at 10 µM;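 active = fluorescence ratio falls more than 5 SD below the full-stimulation control mean, in both duplicate runs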;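 also: integrated fluorescence ratio of peak minus minimum over baseline after agonist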
TRPC6 act confirm – confirmation of mouse TRPC6 activators; shares compounds with TRPC6 inh; HEK293-TRPC6 membrane potential dye fluorescence, FDSS; activation, % at 10 µM; 2,800 tested, 11% active;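 active = ratio signal rise beyond 5 SD above unstimulated control wells' mean, seen in both duplicate runs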;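 also: plate controls were buffer EC0 wells for no effect and acetylcholine ECmax response for full effect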
The depositor's hits bear a star; i = inactive; / = no result given; + = active, no number. Compounds with a hit are over-represented: about 2.3% of the library has one in this group of screens.

SMILES	TRPC6 inh	TRPC4 PAM	TRPC4 act	TRPC6 act	TRPC4 block	HEK293 MPD ctr-2	HEK293 MPD ctr 2-2	TRPC4 ctr mod	TRPC4/MOR inh 2	TRPC6 inh conf	TRPC6 act confirm	others
COc1cc(S(=O)(=O)N2CCN(c3ccccc3F)CC2)ccc1Cl	-5.01*	i	i	i	i	i	i	i	i	i	i
CCn1c2ccc(C)cc2c2nnc(SCCN3CCOCC3)nc21	i	i	i	i	i	/	/	/	/	/	/
CC(C)CCNC(=O)C(c1ccco1)N(Cc1cccs1)C(=O)Cn1nnc2ccccc21 (stereo not drawn)	i	i	i	14.9*	i	281.0%*	i	72.0%*	i	i	98.0%*
CCOC(=O)Cn1nc(C)c(NC(=O)c2ccc(Br)o2)c1C	i	i	i	i	i	/	/	/	/	/	/
CCc1cccc(C)c1NC(=O)Cn1nc(C)n2cccc2c1=O	i	i	i	i	i	/	/	/	/	/	/
C=CCS(=O)(=O)N1CCCC(N2CCN(c3ccccc3OC)CC2)C1 (stereo not drawn)	i	i	i	i	i	/	/	/	/	/	/
C#C[C@]1(O)CC[C@H]2[C@@H]3[C@H](C)CC4=C(CCC(=O)C4)[C@H]3CC[C@@]21C	i	i	i	i	i	/	/	/	/	/	/
CCCC(=O)NC(c1ccc(C(C)C)cc1)c1ccc2cccnc2c1O (stereo not drawn)	-6.4*	i	i	i	i	i	i	i	i	i	i
OCCNc1nc(-c2ccccc2)nc2ccccc12	i	i	i	i	i	/	/	/	/	/	/
O=C1c2cccc3cccc(c23)C(=O)N1CC1CCN(CC(O)COCc2ccc3c(c2)OCO3)CC1 (stereo not drawn)	-7.28*	i	i	i	i	/	/	/	/	82.7%*	i	TRPC4 sel inh 2=19.0%*;TRPC4 spec=-27.8%*;HEK293 MPD ctr 2-1=33.0%*;HEK293 MPD ctr-1=-323.0%*
CN(C(=O)c1nn(C)c2c1CS(=O)(=O)c1ccccc1-2)c1cccc(Cl)c1	-5.57*	i	i	i	i	98.5%*	i	21.0%*	i	50.5%*	/
Nc1c(-c2cccc(Cl)c2)cnn1-c1ccccc1	-7.06*	i	i	i	i	-123.5%*	i	-18.5%*	76.5%*	52.0%*	i
COc1ccccc1N1CCN(Cc2ccc(O)c3ncccc23)CC1	-7.64*	i	i	i	i	/	/	/	/	i	i	TRPC4 sel inh 2=i;TRPC4 spec=i;HEK293 MPD ctr 2-1=i;HEK293 MPD ctr-1=i
COc1ccc(N(CC(=O)N2CCOCC2)S(C)(=O)=O)cc1Cl	i	i	i	i	i	/	/	/	/	/	/
Cc1c(Cl)cccc1NC(=O)N1CCCN(c2nc(-c3ccccc3)ns2)CC1	i	i	i	i	i	/	/	/	/	/	/
Cc1ccnc2c1ccc1ccccc12	-6.51*	i	i	i	i	i	i	i	i	i	i
N#Cc1cnn(Cc2ccc(Cl)cc2)c1N	i	i	i	i	/	/	/	/	/	/	/
CCOC(=O)C1CCN(C2=C(NS(=O)(=O)c3ccc(Cl)cc3)C(=O)c3ccccc3C2=O)CC1	-6.1*	i	i	i	i	-77.5%*	i	-19.5%*	69.0%*	58.0%*	i
Cc1cccc2c(SCC(N)=O)nc(-c3ccccc3)nc12	i	i	i	i	i	/	/	/	/	/	/
O=C(c1ccco1)N1CCN(c2ccnc3cc(Cl)ccc23)CC1	-5.13*	i	i	i	i	-160.5%*	i	-26.5%*	37.0%*	i	i
CC1(C)Cc2nc3oc4c(=O)n(CC(=O)Nc5ccc(Cl)cc5)cnc4c3cc2CO1	-8.32*	i	i	i	i	/	/	/	/	i	i	TRPC4 sel inh 2=i;TRPC4 spec=i;HEK293 MPD ctr 2-1=i;HEK293 MPD ctr-1=i
CC(C)(C)C(=O)/C=c1\s/c(=C\c2ccc(-c3ccc([N+](=O)[O-])cc3)o2)c(=O)n1CC(=O)NC(N)=O	i	21*	62*	57.3*	i	+	i	348.0%*	i	i	418.0%*
Fc1ccc2[nH]c3c(c2c1)CN(C(=S)NCc1ccccc1)CC3	-11.7*	i	i	i	i	/	/	/	/	127.4%*	/	TRPC4 sel inh 2=i;TRPC4 spec=-12.9%*;HEK293 MPD ctr 2-1=i;HEK293 MPD ctr-1=i
N#CC(C#N)=C1c2cc(S(=O)(=O)NCCO)ccc2-c2ccc(S(=O)(=O)NCCO)cc21	-5.22*	i	i	i	i	-138.0%*	i	-30.5%*	i	i	i
C[N+](C)(C)C/C=C1/COCO1	-6.65*	i	i	i	i	/	/	/	/	i	/	TRPC4 sel inh 2=i;TRPC4 spec=0.5%*;HEK293 MPD ctr 2-1=i;HEK293 MPD ctr-1=0.3%*
COC(=O)c1ccc(CN2CCC(Oc3cccc(C(=O)N4CCCC4)c3)CC2)cc1	i	i	i	i	i	/	/	/	/	/	/
CCCCCCCc1nc2sc3c(c2c(=O)n1N)CC(C)(C)OC3	i	i	i	i	i	/	/	/	/	/	/
COc1ccc(-c2cn(-c3ccc(Br)cc3)c3[n+]2CCS3)cc1	-5.93*	i	i	i	i	i	i	i	i	i	i
Cc1cc(C)c(OCCCNCc2ccccc2)c(Br)c1	i	i	i	i	i	/	/	/	/	/	/

Screening results (PubChem)
